Bioassay records: PubChem, several laboratories
Rows were chosen to be rich in hits. Some 3.2% of all compounds tested hit in one or more screens of this group.
EphB4 ephrin blk – antagonists of human EphB4-ephrin-B2 interaction; P54760; EphB4 LBD / TNYL-RAW-Alexa532 peptide, fluorescence polarization; inhibition, % at 7 µM; actives 0.15% (n = 97,000);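 active = inhibition above the screen-wide mean inhibition plus 3 SD, cut at about 15% in these data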
PLK1 inh – inhibitors of human PLK1 kinase | AID 619 | inhibition, % at 10 µM | recombinant PLK1 kinase, TR-FRET peptide phosphorylation | actives 0.53% (n = 97,000);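 active = inhibition of 50% or more in the single-concentration screen; inactive = inhibition below 50%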
hDAT+cocaine – changed human dopamine transporter uptake under cocaine IC80; Q01959; LLC-PK1 hDAT cells, [14C]-dopamine uptake with cocaine IC80; actives deviate in either direction; B-score at 10 µM; actives 1.3% (n = 110,000); AID 449768;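 active = Z score or B-score, a plate-position-corrected score, falls beyond the plate's 99.7% confidence bounds, in either direction; inactive = both scores lie inside the 99.7% bounds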
Plk1 PBD FP – Plk1 (human) PBD binding inhibition. P53350. Plk1 PBD phosphopeptide binding, fluorescence polarization. inhibition, %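 (tested at about 20 µM)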. actives 0.13% (n = 97,000). AID 693; in the data active = inhibition above about 34%, passing the limit was not always enough
Rev-RRE block – HIV Rev-RRE protein-RNA interaction inhibition. P05866. Rev peptide-RRE RNA binding, FRET. inhibition, % at 8 µM. actives 0.79% (n = 97,000). AID 704;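 active = inhibition above the screen-wide mean plus 3 SD, cut at about 35% in these data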
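Test system – labelled RRE RNA duplex and labelled Rev peptide · Reagent – labelled Rev peptide · Doses – one concentration, 8 µM nominal · Incubation – 5 + 15 min at 25 °C · Signal – FRET fluorescence readout · Read-out basis – % inhibition of FRET ratio versus controls · Control set – DMSO wells as 0% and neomycin B wells as 100% inhibition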
FAK inh – inhibitors of human focal adhesion kinase. inhibition, %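 (tested at 7 µM)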. actives 0.84% (n = 97,000). Q05397. biochemical FAK kinase activity assay
Target sequence (Q05397 whole entry, looked up): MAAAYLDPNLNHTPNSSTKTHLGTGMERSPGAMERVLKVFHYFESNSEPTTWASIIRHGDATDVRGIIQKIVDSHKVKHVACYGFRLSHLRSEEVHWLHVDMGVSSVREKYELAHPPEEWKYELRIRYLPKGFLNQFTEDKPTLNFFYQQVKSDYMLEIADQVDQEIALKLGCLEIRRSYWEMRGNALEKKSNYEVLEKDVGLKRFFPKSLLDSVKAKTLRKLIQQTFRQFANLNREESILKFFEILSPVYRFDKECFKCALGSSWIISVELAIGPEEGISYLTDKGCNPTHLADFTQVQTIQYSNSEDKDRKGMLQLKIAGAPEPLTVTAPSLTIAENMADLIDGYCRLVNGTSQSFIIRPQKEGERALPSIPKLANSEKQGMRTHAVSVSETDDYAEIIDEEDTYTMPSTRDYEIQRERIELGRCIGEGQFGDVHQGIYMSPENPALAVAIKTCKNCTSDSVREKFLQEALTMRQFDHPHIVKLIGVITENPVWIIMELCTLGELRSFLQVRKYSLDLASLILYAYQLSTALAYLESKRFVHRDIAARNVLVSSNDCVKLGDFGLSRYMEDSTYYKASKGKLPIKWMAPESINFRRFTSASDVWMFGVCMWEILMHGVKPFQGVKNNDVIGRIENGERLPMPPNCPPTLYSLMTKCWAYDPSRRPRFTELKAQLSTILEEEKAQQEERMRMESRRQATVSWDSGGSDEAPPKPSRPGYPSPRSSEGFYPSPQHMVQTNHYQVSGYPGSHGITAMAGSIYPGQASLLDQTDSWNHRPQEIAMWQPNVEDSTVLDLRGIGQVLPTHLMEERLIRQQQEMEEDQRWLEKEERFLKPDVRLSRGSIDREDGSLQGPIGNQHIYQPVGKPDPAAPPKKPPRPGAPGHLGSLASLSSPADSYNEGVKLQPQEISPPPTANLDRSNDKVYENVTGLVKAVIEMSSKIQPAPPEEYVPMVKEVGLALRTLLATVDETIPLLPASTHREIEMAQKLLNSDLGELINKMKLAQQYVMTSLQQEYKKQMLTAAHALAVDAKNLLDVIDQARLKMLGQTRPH
FAK inh confirm – confirmation of human focal adhesion kinase (FAK) inhibitors; shares compounds with FAK inh; AID 794; inhibition, % at 7 µM; FAK kinase biochemical inhibition assay; actives 28% (n = 750)
Each line names hits and unclear results; the compound was inactive in the other large screens (follow-up assays come after a bar, where shown). Cut-off read from the data, not from the text of the source, unless noted: active = inhibition above about 19%; inactive = the rest.

CCCCN1CC(O)=C(c2nc(-c3ccc(Cl)cc3)cs2)C1=N	FAK inh 31.5 | FAK inh confirm inactive
CCOC(=O)c1cccc(NS(=O)(=O)c2c(C)[nH]c(=O)[nH]c2=O)c1	FAK inh 21.3 | FAK inh confirm inactive
CCc1ccc(OCC(=O)Nc2ccc(-c3nc4ccccc4o3)c(O)c2)cc1	FAK inh 29.7 | FAK inh confirm 21.4
Nc1ccc(-c2nc3c(Cl)cc(N)cc3[nH]2)cc1	FAK inh 25.5 | FAK inh confirm inactive
COc1ccc(CNC(=O)C2CCCN(c3nccc(C)n3)C2)cc1 (stereo unspecified)	none
CS(=O)(=O)N(CC(=O)N1CCOCC1)Cc1ccccc1	FAK inh 34.5 | FAK inh confirm inactive
CCc1nc(Sc2nc(C)cc(C)n2)c2oc3ccccc3c2n1	FAK inh 22.4 | FAK inh confirm inactive
COc1ccc(Cc2nc3ccc(S(=O)(=O)N4CCOCC4)cc3[nH]2)cc1	FAK inh 95.5 | FAK inh confirm inactive
Cc1ccc(C(=O)N/N=C/c2ccc([N+](=O)[O-])s2)cc1	FAK inh 50.1 | FAK inh confirm inactive
Cc1oc(-c2cccs2)nc1CS(=O)CC(=O)NCCCOC(C)C (stereo unspecified)	none
CCCn1nnnc1NC(=O)c1ccc(C)cc1Cl	none
COCCCn1c(C)nc2c(c1=O)c1nc3ccccc3nc1n2CCc1ccccc1	none
COc1ccc(NC(=O)Nc2nccs2)cc1	none
CC1=C([N+](=O)[O-])C(c2ccccc2)C2=C(N1)c1ccccc1C2=O (stereo unspecified)	FAK inh 24.9 | FAK inh confirm inactive
Cc1cc(C)n2nc(C(=O)Nc3ccc4c(c3)OCO4)nc2n1	FAK inh 92.5 | FAK inh confirm inactive
COc1ccc(C2C(C#N)=C(C)NC3=C2C(=O)c2ccccc23)cc1 (stereo unspecified)	none
CCN(CC)CCn1c2ccccc2c2cnc(N)c(C#N)c21	PLK1 inh 52.0, FAK inh 39.9 | FAK inh confirm inactive
COc1ccc2[nH]c3nc(SCC(=O)NNC(=O)c4ccc(OC)c(OC)c4)nnc3c2c1	none
NC(=O)c1c(NC(=O)c2ccco2)sc2c1CCC2	FAK inh 20.1 | FAK inh confirm inactive
Cc1cc(C)c2c(=O)[nH]c(SCC(=O)N3CCCCC3)nc2n1	none
O/N=C(\c1ccc(Cl)cc1Cl)c1ncc(C(F)(F)F)cc1Cl	none
CC(C)Oc1ccc(Cn2c(=O)sc3ccccc32)cc1	none
c1ccc(-c2nccc(-c3ccc(-n4cnc5ccccc54)cc3)n2)cc1	FAK inh 86.0 (no result: hDAT+cocaine) | FAK inh confirm 80.7
O=Cc1cn(-c2ccccc2)nc1-c1cc2cc(O)ccc2oc1=O	FAK inh 29.9 | FAK inh confirm inactive
CN1c2ccccc2C(C)(C)C12C=Nc1c(ccc3ccccc13)O2 (stereo unspecified)	FAK inh 32.2 | FAK inh confirm inactive
O=C(COc1ccccc1)N(CCc1ccccc1)c1nc(-c2ccc(F)cc2)cs1	none (no result: hDAT+cocaine)
CC(=O)c1ccc(NC(=O)c2cnn3ccccc23)cc1	none
Cc1c(NC(=O)c2cc3ccccc3oc2=O)c(=O)n(-c2ccccc2)n1C	none
Cc1nnc(NC(=O)CSc2ncnc3c2cnn3-c2ccccc2C)s1	FAK inh 30.1 | FAK inh confirm inactive
Cc1nn(C)c(C)c1/C=N/N=C1\CCC2C3CCc4cc(O)ccc4C3CCC12C (stereo unspecified)	none (no result: hDAT+cocaine)
CCC(=O)Nc1sc2c(c1C(N)=O)CCC2	FAK inh 21.4 | FAK inh confirm inactive
O=C(NCCOc1ccccc1)C1Nc2ccc(OC(F)(F)F)cc2C2C=CCC12 (stereo unspecified)	none (no result: EphB4 ephrin blk, PLK1 inh, Plk1 PBD FP, Rev-RRE block, FAK inh)
CC(=O)Nc1ccc(-n2nnnc2SCC(=O)N2CCN(C(=O)c3ccco3)CC2)cc1	none
O=C(Nc1cccc(-c2nc3ccccc3[nH]2)c1)c1cccc(NC(=O)c2ccco2)c1	FAK inh 71.0 | FAK inh confirm 61.7
O=c1[nH]c(Nc2ccccc2)cc2ccccc12	Rev-RRE block 61.3, FAK inh 38.2 | FAK inh confirm 34.6
Cc1ccc(C(=O)COC(=O)c2ccc3c(c2)C(=O)N(c2cccc4ncccc24)C3=O)cc1C	FAK inh 38.9 | FAK inh confirm 22.6
CC(C)Oc1ccc(C(=O)NC2(C(F)(F)F)N=C3SCCN3C2=O)cc1 (stereo unspecified)	none
COCCN(Cc1ccccc1)P(=O)(O)c1ccccc1OCC(=O)O	FAK inh 62.1 | FAK inh confirm 51.6
Brc1ccc(CSc2ncnc3nc[nH]c23)cc1	none (no result: EphB4 ephrin blk, PLK1 inh, Plk1 PBD FP, Rev-RRE block, FAK inh)
